Laboratory results reported in ChEMBL document CHEMBL1240347, “MK-7009, a potent and selective inhibitor of hepatitis C virus NS3/4A protease” (Antimicrob Agents Chemother, 2010).

Experiments:
Cathepsin S = Cathepsin S (Homo sapiens, UniProt P25774); assay: Inhibition of human Cathepsin S
Procathepsin L = Procathepsin L (Homo sapiens, UniProt P07711); assay: Inhibition of human Cathepsin L
Cathepsin L2 = biological target: T1, Cathepsin L2 (Homo sapiens, UniProt O60911); assay: Inhibition of human Cathepsin V
T1 sequence (O60911 whole entry): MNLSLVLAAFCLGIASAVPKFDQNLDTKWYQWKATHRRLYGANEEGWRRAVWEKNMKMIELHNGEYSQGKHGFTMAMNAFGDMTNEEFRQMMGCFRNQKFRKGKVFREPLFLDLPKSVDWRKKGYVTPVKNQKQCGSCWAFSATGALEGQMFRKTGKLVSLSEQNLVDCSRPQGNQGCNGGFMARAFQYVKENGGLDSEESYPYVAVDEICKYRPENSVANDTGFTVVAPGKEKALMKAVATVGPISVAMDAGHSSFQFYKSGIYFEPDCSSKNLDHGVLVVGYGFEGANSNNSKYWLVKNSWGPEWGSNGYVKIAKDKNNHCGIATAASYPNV

[1] = biological target: Chymotrypsin-like elastase family member 1 (Homo sapiens, UniProt Q9UNI1); assay: Inhibition of human Pancreatic elastase 1
Chymotrypsin-like elastase family member 1, sequence (Q9UNI1 whole entry): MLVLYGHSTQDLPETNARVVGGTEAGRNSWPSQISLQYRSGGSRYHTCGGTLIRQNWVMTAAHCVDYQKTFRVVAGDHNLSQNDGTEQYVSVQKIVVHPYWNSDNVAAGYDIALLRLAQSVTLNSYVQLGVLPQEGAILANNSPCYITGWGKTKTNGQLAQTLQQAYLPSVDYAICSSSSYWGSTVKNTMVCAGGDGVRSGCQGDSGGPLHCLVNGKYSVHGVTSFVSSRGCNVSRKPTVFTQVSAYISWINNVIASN

Neutrophil elastase = biological target: T2, Neutrophil elastase (Homo sapiens, UniProt P08246); assay: Inhibition of human Neutrophil elastase 2
T2 sequence (P08246 whole entry): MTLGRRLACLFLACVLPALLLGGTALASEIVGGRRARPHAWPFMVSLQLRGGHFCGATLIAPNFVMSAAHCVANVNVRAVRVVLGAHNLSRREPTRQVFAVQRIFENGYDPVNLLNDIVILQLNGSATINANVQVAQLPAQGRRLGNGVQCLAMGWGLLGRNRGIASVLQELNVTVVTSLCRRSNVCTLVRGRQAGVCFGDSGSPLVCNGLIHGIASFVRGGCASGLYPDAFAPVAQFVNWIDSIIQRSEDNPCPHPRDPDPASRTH

Hepatitis C virus [2] = assay: Antiviral activity against Hepatitis C virus containing NS3/4a Con1 sequence by transient cell-base protease activity; assay type: functional, organism-based, Hepacivirus hominis
Hepatitis C virus [3] = assay: Antiviral activity against Hepatitis C virus containing NS3/4a ps20 sequence by transient cell-base protease activity; assay type: functional, organism-based, Hepacivirus hominis
Outline: (§1)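 Transient cell-based phenotype assay of protease activity, using NS3/4A sequences cloned from plasma of HCV-infected patients. EC50s were determined.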

Hepatitis C virus [4] = assay: Antiviral activity against Hepatitis C virus containing NS3/4a ps30 sequence by transient cell-base protease activity; assay type: functional, organism-based, Hepacivirus hominis; outline: as §1
Cathepsin B = Cathepsin B (Homo sapiens, UniProt P07858); assay: Inhibition of human Cathepsin B
Serine protease 1 = Serine protease 1 (Homo sapiens, UniProt P07477); assay: Inhibition of human Trypsin activity
Serine protease 1, sequence (P07477 whole entry): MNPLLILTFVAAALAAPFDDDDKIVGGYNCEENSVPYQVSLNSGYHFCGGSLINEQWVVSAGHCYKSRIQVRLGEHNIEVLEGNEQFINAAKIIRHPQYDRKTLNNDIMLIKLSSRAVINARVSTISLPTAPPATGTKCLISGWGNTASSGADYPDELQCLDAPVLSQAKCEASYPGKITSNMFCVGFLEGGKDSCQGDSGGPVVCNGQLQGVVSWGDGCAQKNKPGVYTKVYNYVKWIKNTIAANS

Hepatitis C virus [5] = assay: Antiviral activity against Hepatitis C virus containing NS3/D168Y protease mutant activity by TaqMan-based assay; assay type: functional, organism-based, Hepacivirus hominis
Hepatitis C virus [6] = assay: Antiviral activity against Hepatitis C virus containing NS3/A156T protease mutant activity by TaqMan-based assay; assay type: functional, organism-based, Hepacivirus hominis
Outline: (§2)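 Panel of stable HCV replicon cell lines carrying NS3 protease mutations. Replicon RNA read out by a TaqMan-based assay, and EC50 values determined.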

Hepatitis C virus [7] = assay: Antiviral activity against Hepatitis C virus containing NS3/R155K protease mutant activity by TaqMan-based assay; assay type: functional, organism-based, Hepacivirus hominis; outline: as §2
Hepatitis C virus [8] = assay: Antiviral activity against Hepatitis C virus genotype 1b infected in […] cell by cell-based HCV replicon assay in presence of 50% normal human serum; assay type: functional, organism-based, Hepacivirus hominis
Outline: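 Stable genotype 1b (con1) replicon cell line HB1, assayed in the presence of 50% normal human serum.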

[9] = Inhibition of Hepatitis C virus genotype 2a NS3/4A protease activity; design: species or system Hepatitis C virus subtype 2a
Outline: (§3)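 Recombinant NS3/4A protease was expressed in and purified from E. coli. Inhibition was measured by a time-resolved, internally quenched fluorescence assay at low enzyme concentration. Kis were reported.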

[10] = Inhibition of Hepatitis C virus genotype 1a NS3/4A protease activity; design: species or system Hepatitis C virus subtype 1a; outline: as §3
[11] = Metabolic stability in chimpanzee liver assessed as drug level at 10 mg/kg, po after 12 hrs by LC/MS/MS analysis; assay type: ADME, organism-based, Pan troglodytes; design: dose 10 mg/kg, route oral; conditions: read-out: Drug uptake
Outline: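 Two uninfected chimpanzees were dosed orally in chocolate milk vehicle (0.67 ml/kg). A liver biopsy (~200 μl) was taken under sedation at the single 12-h time point, homogenized in 4 volumes of deionized water, and analysed by LC/MS/MS after protein precipitation.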

[12] = AUC (0-24 hrs) in chimpanzee at 10 mg/kg, po by LC/MS/MS analysis; assay type: ADME, organism-based, Pan troglodytes; design: time < 24 hr, dose 10 mg/kg, route oral; conditions: plasma
Outline: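 Two HCV-uninfected chimpanzees (about 57 and 52 kg) drank the dose voluntarily in a chocolate milk vehicle (0.67 ml/kg). EDTA plasma was stored at −70°C and quantified by LC/MS/MS after protein precipitation.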

[13] = AUC (0-24 hrs) in dog at 5 mg/kg, po by LC/MS/MS analysis; assay type: ADME, organism-based, Canis lupus familiaris; design: time < 24 hr, dose 5 mg/kg, route oral; conditions: plasma
Outline: (§4)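 Dosed orally as a solution in polyethylene glycol 400 (2.0 ml/kg), with n = 3. EDTA plasma was centrifuged off and held at −70°C. Drug levels were determined by LC/MS/MS following protein precipitation.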

[14] = Cmax in rhesus monkey at 5 mg/kg, po by LC/MS/MS analysis; assay type: ADME, organism-based, Macaca mulatta; design: dose 5 mg/kg, route oral; conditions: in vivo; outline: as §4
[15] = AUC (0-24 hrs) in dog at 2 mg/kg, iv by LC/MS/MS analysis; assay type: ADME, organism-based, Canis lupus familiaris; design: time < 24 hr, dose 2 mg/kg, route intravenous; conditions: plasma
Outline: (§5)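 Fasted animals received an intravenous bolus in DMSO at 1.0 ml/kg (rat), 0.1 ml/kg (dog) or 0.1 ml/kg (rhesus), with n = 3. Blood was drawn into EDTA tubes, and plasma was separated by centrifugation and stored at −70°C. Drug was quantified by LC/MS/MS after protein precipitation.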

[16] = Half life in dog at 2 mg/kg, iv by LC/MS/MS analysis; assay type: ADME, organism-based, Canis lupus familiaris; design: dose 2 mg/kg, route intravenous; conditions: in vivo; outline: as §5
[17] = Half life in rhesus monkey at 2 mg/kg, iv by LC/MS/MS analysis; assay type: ADME, organism-based, Macaca mulatta; design: dose 2 mg/kg, route intravenous; conditions: in vivo; outline: as §5
[18] = Half life in rat at 2 mg/kg, iv by LC/MS/MS analysis; assay type: ADME, organism-based; design: dose 2 mg/kg, route intravenous; conditions: in vivo; outline: as §5
[19] = Volume of distribution in rhesus monkey at 2 mg/kg, iv by LC/MS/MS analysis; assay type: ADME, organism-based, Macaca mulatta; design: dose 2 mg/kg, route intravenous; conditions: in vivo
Outline: (§6)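 Fasted animals received an IV bolus in DMSO at 1.0 ml/kg for rats and 0.1 ml/kg for dogs and rhesus monkeys, at 2 mg/kg; n = 3 per species. Blood was drawn into EDTA tubes at set times, and plasma was separated by centrifugation and stored at −70°C. Drug was quantified by LC/MS/MS after protein precipitation.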

[20] = Volume of distribution in rat at 2 mg/kg, iv by LC/MS/MS analysis; assay type: ADME, organism-based; design: dose 2 mg/kg, route intravenous; conditions: in vivo; outline: as §6
[21] = Plasma clearance in rhesus monkey at 2 mg/kg, iv by LC/MS/MS analysis; assay type: ADME, organism-based, Macaca mulatta; design: dose 2 mg/kg, route intravenous; outline: as §6
[22] = Plasma clearance in dog at 2 mg/kg, iv by LC/MS/MS analysis; assay type: ADME, organism-based, Canis lupus familiaris; design: dose 2 mg/kg, route intravenous; outline: as §5
Hepatitis C virus [23] = assay: Antiviral activity against Hepatitis C virus containing NS3/4a ps40 sequence by transient cell-base protease activity; assay type: functional, organism-based, Hepacivirus hominis; outline: as §1
Pan troglodytes = assay: AUC in chimpanzee at 10 mg/kg, po from 0 to 24 hrs by LC/MS/MS analysis; conditions: in vivo
[24] = test system: Hepatitis C virus genotype 1b; assay: Antiviral activity against Hepatitis C virus genotype 1b containing NS3/con1 protease mutant by TaqMan-based assay; conditions: subtype 1b

Procathepsin L, sequence (P07711 whole entry): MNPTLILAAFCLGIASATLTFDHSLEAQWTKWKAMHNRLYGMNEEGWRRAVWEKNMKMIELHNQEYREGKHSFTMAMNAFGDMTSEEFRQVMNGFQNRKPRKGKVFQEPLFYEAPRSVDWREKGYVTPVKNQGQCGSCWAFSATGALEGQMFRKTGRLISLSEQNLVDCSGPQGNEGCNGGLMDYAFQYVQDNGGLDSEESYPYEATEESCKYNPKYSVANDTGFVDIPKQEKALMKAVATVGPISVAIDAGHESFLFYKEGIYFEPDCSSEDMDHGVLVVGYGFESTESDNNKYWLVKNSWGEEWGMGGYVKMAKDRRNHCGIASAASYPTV
Cathepsin S, sequence (P25774 whole entry): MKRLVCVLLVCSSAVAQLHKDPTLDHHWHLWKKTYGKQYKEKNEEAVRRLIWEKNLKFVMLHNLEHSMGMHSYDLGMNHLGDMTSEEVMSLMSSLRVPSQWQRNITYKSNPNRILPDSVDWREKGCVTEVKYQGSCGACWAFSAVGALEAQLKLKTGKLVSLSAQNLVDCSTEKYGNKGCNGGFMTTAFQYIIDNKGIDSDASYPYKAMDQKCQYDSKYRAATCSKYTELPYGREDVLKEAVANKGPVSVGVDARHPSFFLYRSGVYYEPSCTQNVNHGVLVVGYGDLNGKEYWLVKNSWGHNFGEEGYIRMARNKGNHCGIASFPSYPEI

Compound: CC[C@@H]1C[C@]1(NC(=O)[C@@H]1C[C@@H]2CN1C(=O)[C@H](C(C)(C)C)NC(=O)OCC(C)(C)CCCCc1cccc3c1CN(C3)C(=O)O2)C(=O)NS(=O)(=O)C1CC1 [VANIPREVIR]
- IC50 (Cathepsin S): > 10000 nM
- IC50 (Procathepsin L): > 10000 nM
- IC50 (Cathepsin L2): > 10000 nM
- IC50 [1]: > 10000 nM
- IC50 (Neutrophil elastase): > 10000 nM
- EC50 (Hepatitis C virus [2]): 4.1 nM
- EC50 (Hepatitis C virus [3]): 2.9 nM
- EC50 (Hepatitis C virus [4]): 27 nM
- IC50 (Cathepsin B): > 10000 nM
- IC50 (Serine protease 1): > 10000 nM
- EC50 (Hepatitis C virus [5]): 430 nM
- EC50 (Hepatitis C virus [6]): 200 nM
- EC50 (Hepatitis C virus [7]): 350 nM
- EC50 (Hepatitis C virus [8]): 13 nM
- Ki [9]: 1 nM
- Ki [10]: 0.07 nM
- concentration at 12 h [11]: 31 µM
- AUC(0-t) at 24 h [12]: 5.2 µM·h
- AUC(0-t) at 24 h [13]: 1.2 µM·h
- Cmax [14]: 0.01 µM
- AUC(0-t) at 24 h [15]: 4.1 µM·h
- half-life [16]: 1.2 h
- half-life [17]: 1.3 h
- half-life [18]: 0.9 h
- Vd [19]: 0.4 L/kg
- Vd [20]: 1.9 L/kg
- clearance [21]: 18 mL/min/kg
- clearance [22]: 11 mL/min/kg
- EC50 (Hepatitis C virus [23]): 2.9 nM
- AUC (Pan troglodytes): 5.2 µM·h
- EC50 [24]: 1.6 nM
